Source: ChEMBL document CHEMBL3632606, “Structural Optimization of Indole Derivatives Acting at Colchicine Binding Site as Potential Anticancer Agents” (ACS Med Chem Lett, 2015)
The source made the active and inactive calls. No cut-off for these calls is given here.

Tests used:
PC-3 [1] = assay: Cytotoxicity against human PC3 cells after 48 hrs by MTS assay; format: functional, cell-based; settings: PC-3, 48 h
PC-3 [2] = assay: Cytotoxicity against human paclitaxel-resistant PC3 cells after 48 hrs by MTS assay; format: functional, cell-based; settings: PC-3, 48 h
[3] = Half life in human liver microsomes at 2 uM by LC-MS/MS analysis; format: ADME
A-375 [4] = assay: Cytotoxicity against human A375 cells after 48 hrs by MTS assay; format: functional, cell-based; settings: A-375, 48 h
DU-145 [5] = assay: Cytotoxicity against human paclitaxel-resistant DU145 cells after 48 hrs by MTS assay; format: functional, cell-based; settings: DU-145, 48 h
[6] = Cytotoxicity against human M14/LCC6R1 cells after 48 hrs by MTS assay; format: functional, cell-based; settings: M14/LCC6R1, 48 h
DU-145 [7] = assay: Cytotoxicity against human DU145 cells after 48 hrs by MTS assay; format: functional, cell-based; settings: DU-145, 48 h
M14 = assay: Cytotoxicity against human M14 cells after 48 hrs by MTS assay; format: functional, cell-based; settings: M14, 48 h
[8] = Half life in mouse liver microsomes at 2 uM by LC-MS/MS analysis; format: ADME
[9] = Lipophilicity, log P of the compound; format: physicochemical; settings: octanol/water
LNCaP = assay: Cytotoxicity against human LNCAP cells after 48 hrs by MTS assay; format: functional, cell-based
[10] = Cytotoxicity against human WM164 cells after 48 hrs by MTS assay; format: functional, cell-based; settings: WM164, 48 h
[11] = Cytotoxicity against human PPC1 cells after 48 hrs by MTS assay; format: functional, cell-based; settings: PPC-1, 48 h
Tubulin (Sus scrofa) = Tubulin (Sus scrofa) (UniProt P02554+P02550); assay: Inhibition of porcine tubulin polymerization measured every 1 min for 60 mins; format: protein assay
Tubulin (Sus scrofa), sequence (P02550 whole entry, looked up): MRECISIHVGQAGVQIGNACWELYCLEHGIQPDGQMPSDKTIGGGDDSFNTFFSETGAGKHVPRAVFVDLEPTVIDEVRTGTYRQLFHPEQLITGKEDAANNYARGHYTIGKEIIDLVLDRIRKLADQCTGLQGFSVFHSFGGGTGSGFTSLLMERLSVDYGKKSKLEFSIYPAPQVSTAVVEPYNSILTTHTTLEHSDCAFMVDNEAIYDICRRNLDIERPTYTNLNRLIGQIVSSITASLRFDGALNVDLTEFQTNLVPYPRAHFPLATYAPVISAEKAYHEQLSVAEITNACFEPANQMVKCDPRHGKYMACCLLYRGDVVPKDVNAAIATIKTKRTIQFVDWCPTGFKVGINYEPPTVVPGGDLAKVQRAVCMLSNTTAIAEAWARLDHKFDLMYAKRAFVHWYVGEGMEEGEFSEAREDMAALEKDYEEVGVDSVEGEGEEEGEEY
Tubulin (Sus scrofa), sequence (P02554 whole entry, looked up): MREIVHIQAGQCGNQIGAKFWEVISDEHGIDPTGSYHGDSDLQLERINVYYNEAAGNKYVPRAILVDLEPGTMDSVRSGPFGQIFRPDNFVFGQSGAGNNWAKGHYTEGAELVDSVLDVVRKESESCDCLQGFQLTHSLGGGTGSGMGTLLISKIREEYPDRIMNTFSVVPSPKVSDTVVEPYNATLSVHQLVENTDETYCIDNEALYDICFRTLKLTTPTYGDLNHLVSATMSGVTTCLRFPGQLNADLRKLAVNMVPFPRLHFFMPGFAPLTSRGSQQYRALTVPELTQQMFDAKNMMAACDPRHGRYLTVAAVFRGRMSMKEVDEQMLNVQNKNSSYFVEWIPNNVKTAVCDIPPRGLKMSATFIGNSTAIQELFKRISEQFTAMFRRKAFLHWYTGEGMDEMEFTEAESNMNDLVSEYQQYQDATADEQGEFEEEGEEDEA
Outline: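 In vitro microtubule polymerization run with test agents at 5 or 10 μM. Vehicle, paclitaxel (5 μM) and colchicine (5 μM) were run as controls under the same conditions. Curves are from a representative experiment.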

A-375 [12] = assay: Cell cycle arrest in human A375 cells at 10 nM after 24 hrs using propidium iodide staining by flow cytometry analysis; format: functional, cell-based
Outline: (§1)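 Cells treated with test agents for 24 h, then cell cycle distribution measured by flow cytometry; G2/M fraction compared with a vehicle-treated control group; N = 3.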

A-375 [13] = assay: Cell cycle arrest in human A375 cells assessed as accumulation at G2/M phase at 50 nM after 24 hrs using propidium iodide staining by flow cytometry analysis (reference value: 4 +/- 0.5%); format: functional; outline: as §1
PC-3 [14] = assay: Cell cycle arrest in human PC3 cells assessed as accumulation at G2/M phase at 10 nM after 24 hrs using propidium iodide staining by flow cytometry analysis; format: functional, cell-based; outline: as §1

half-life at 2 µM [3] | half-life at 2 µM [8] | logP [9] | inhibition (Tubulin (Sus scrofa)) | Compound | IC50 (PC-3 [1]) | IC50 (PC-3 [2]) | IC50 (A-375 [4]) | IC50 (DU-145 [5]) | IC50 [6] | IC50 (DU-145 [7]) | IC50 (M14) | IC50 (LNCaP) | IC50 [10] | IC50 [11] | Activity (A-375 [12]) | Activity (A-375 [13]) | Activity (PC-3 [14])
45.4 min | 16.1 min | – | – | COc1cc(-c2nccc3[nH]c(-c4ccc5[nH]ccc5c4)nc23)cc(OC)c1OC | 27 nM | 34 nM | 22 nM | 164 nM | 116 nM | 121 nM | 53 nM | – | – | – | – | – | –
24 min | – | 4.14 | – | COc1cc(C(=O)c2cccc(-c3cc4ccccc4[nH]3)c2)cc(OC)c1OC | 28.2 nM | – | – | – | – | – | – | – | – | – | – | – | –
– | – | – | – | O=S(=O)(c1ccccc1)n1ccc2c(-c3nc4c(Br)nccc4[nH]3)cccc21 | > 30000 nM | > 30000 nM | > 30000 nM | > 30000 nM | > 30000 nM | > 30000 nM | > 30000 nM | – | – | – | – | – | –
– | – | – | – | c1cc2ccc(-c3ccc4[nH]ccc4c3)cc2c(-c2ccc3[nH]ccc3c2)n1 | 72 nM | – | 93 nM | – | – | 113 nM | 111 nM | 98 nM | 147 nM | 48 nM | – | – | –
– | – | – | – | COc1cc(-c2nccc3[nH]c(-c4cccc5cc[nH]c45)nc23)cc(OC)c1OC | 43 nM | 65 nM | 24 nM | > 30000 nM | 53 nM | 177 nM | 28 nM | – | – | – | – | – | –
– | – | – | – | COc1cc(-c2nccc3[nH]c(-c4cccc5c4ccn5S(=O)(=O)c4ccccc4)nc23)cc(OC)c1OC | 956 nM | 570 nM | 263 nM | 325 nM | 730 nM | 406 nM | 670 nM | – | – | – | – | – | –
– | – | – | – | COc1cc(-c2nccc3c2NC(c2cccc4cc[nH]c24)N3)cc(OC)c1OC (stereo not drawn) | 1240 nM | 689 nM | 984 nM | 3660 nM | 975 nM | 2540 nM | 1060 nM | – | – | – | – | – | –
– | – | – | – | COc1cc(-c2ccc3ccnc(-c4cc(OC)c(OC)c(OC)c4)c3c2)cc(OC)c1OC | – | – | 10700 nM | – | – | – | 9740 nM | – | 6670 nM | – | – | – | –
30.7 min | 2 min | – | – | Fc1ccc(-c2nccc3ccc(-c4ccc5[nH]ccc5c4)cc23)cc1 | 26 nM | – | 66 nM | – | – | 47 nM | 49 nM | 38 nM | 33 nM | 28 nM | – | – | –
56.3 min | 27.7 min | – | Dose-dependent effect | COc1cc(-c2nccc3[nH]c(-c4ccc5cc[nH]c5c4)nc23)cc(OC)c1OC | 8 nM | 13 nM | 3 nM | 12 nM | 53 nM | 12 nM | 16 nM | – | – | – | inactive | 65.9% | Active
33.1 min | 10.5 min | – | Dose-dependent effect | COc1cc(-c2nccc3[nH]c(-c4cccc5[nH]ccc45)nc23)cc(OC)c1OC | 7 nM | 12 nM | 3 nM | 17 nM | 25 nM | 14 nM | 14 nM | – | – | – | inactive | 42% | Active
– | – | – | – | COc1cc(-c2nccc3[nH]c(-c4c[nH]c5ccccc45)nc23)cc(OC)c1OC | 27 nM | 7 nM | 16 nM | 74 nM | 88 nM | 222 nM | 26 nM | – | – | – | – | – | –
– | – | – | – | Fc1ccc(-c2ccc3ccnc(-c4ccc(F)cc4)c3c2)cc1 | > 30000 nM | – | > 30000 nM | – | – | > 30000 nM | > 30000 nM | > 30000 nM | > 30000 nM | > 30000 nM | – | – | –
– | – | – | – | COc1cc(-c2nccc3[nH]c(-c4cc5ccccc5[nH]4)nc23)cc(OC)c1OC | 170 nM | 120 nM | 175 nM | 2040 nM | 191 nM | 1700 nM | 164 nM | – | – | – | – | – | –
– | – | – | – | COc1cc(-c2nccc3[nH]c(-c4cccc5ccn(S(=O)(=O)c6ccccc6)c45)nc23)cc(OC)c1OC | 623 nM | 525 nM | 551 nM | > 30000 nM | 545 nM | 1030 nM | 471 nM | – | – | – | – | – | –
38.9 min | 2.1 min | 4.63 | – | COc1cc(-c2nccc3ccc(-c4ccc5[nH]ccc5c4)cc23)cc(OC)c1OC | 64 nM | – | 929 nM | – | – | 92 nM | 74 nM | 81 nM | 227 nM | 61 nM | – | – | –
